Results on ten compounds are retold here after ChEMBL document CHEMBL4257504, “Tricyclic xanthine derivatives containing a basic substituent: adenosine receptor affinity and drug-related properties” (Medchemcomm, 2018).

Data set [1] is described as follows: Drug level in rat liver microsomes treated with 2-(4-(2-(1,3-Dibutyl-2,4-dioxo-1,2,3,4,7,8-hexahydropyrimido[2,1-f]purin-9(6H)-yl)ethyl)phenoxy)-N-(3-(diethylamino)propyl)-acetamide at 50 uM preincubated for 5 mins followed by addition of NADPH regenerating system and measured after 120 mins by UPLC/MS analysis. Type of data set: ADME, microsome. The conditions noted are these: 2 h. The essentials:
(§1)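 Incubations use pooled human (adult male and female) or rat liver microsomes at 1 mg/ml in 0.1 M Tris-HCl pH 7.4 with compound at 50 μM. After 5 min preincubation at 37 °C, an NADPH regenerating system is added to start the reaction. Cold methanol stops it at 120 min; samples are centrifuged and the supernatant analysed by UPLC/MS.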
For orientation: Microsomes from liver hold many membrane-bound enzymes, among them those of drug oxidation.

The nature of data set [2]: Drug level in human liver microsomes treated with 2-(4-(2-(1,3-Dibutyl-2,4-dioxo-1,2,3,4,7,8-hexahydropyrimido[2,1-f]purin-9(6H)-yl)ethyl)phenoxy)-N-(3-(diethylamino)propyl)-acetamide at 50 uM preincubated for 5 mins followed by addition of NADPH regenerating system and measured after 120 mins by UPLC/MS analysis. Type of data set: ADME, microsome. To be noted: 2 h. Put shortly: as §1

The target in another data set is T1, Adenosine receptor A1 (Rattus norvegicus, UniProt P25099).
T1 sequence (P25099 whole entry): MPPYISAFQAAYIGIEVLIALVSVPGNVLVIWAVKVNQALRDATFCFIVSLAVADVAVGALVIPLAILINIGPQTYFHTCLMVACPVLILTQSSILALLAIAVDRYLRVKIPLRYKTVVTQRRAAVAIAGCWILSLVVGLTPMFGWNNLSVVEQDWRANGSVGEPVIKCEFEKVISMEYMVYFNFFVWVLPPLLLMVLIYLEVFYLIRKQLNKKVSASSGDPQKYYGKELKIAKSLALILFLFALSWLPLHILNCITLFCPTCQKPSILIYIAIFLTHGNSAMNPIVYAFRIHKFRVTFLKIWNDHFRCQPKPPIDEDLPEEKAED
Kind of data set: Displacement of [3H]CCPA from adenosine A1 receptor in rat brain cortical membranes. Type of data set: cell membranes. Put shortly:
(§2)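 Membrane radioligand binding: A1 in rat brain cortical membranes and A2A in rat brain striatal membranes, with human A1 and A2A in recombinant CHO cell membranes. Radioligands are [3H]CCPA for A1 and [3H]MSX-2 for A2A. Full concentration-inhibition curves use six to ten concentrations spanning three orders of magnitude, with at least three independent experiments.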
Background: Displacement assays read how much labelled ligand stays bound in the presence of the test substance.

For another data set, the target named is Adenosine receptor A2a (Rattus norvegicus, UniProt P30543). Kind of data set: Displacement of [3H]MSX-2 from adenosine A2A receptor in rat brain striatal membranes. The data set is classed as cell membranes, Striatum, Membrane. Put shortly: as §2
Data set [3] has as its target T2, Adenosine receptor A2b (Homo sapiens, UniProt P29275).
T2 sequence (P29275 whole entry): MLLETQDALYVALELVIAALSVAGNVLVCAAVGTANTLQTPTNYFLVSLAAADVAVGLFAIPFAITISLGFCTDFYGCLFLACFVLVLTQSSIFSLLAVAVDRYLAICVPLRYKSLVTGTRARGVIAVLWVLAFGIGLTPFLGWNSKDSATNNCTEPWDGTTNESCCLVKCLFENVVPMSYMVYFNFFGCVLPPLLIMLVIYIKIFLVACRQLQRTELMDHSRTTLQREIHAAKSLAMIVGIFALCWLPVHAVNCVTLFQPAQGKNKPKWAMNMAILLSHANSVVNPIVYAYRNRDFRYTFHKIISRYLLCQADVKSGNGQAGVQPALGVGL
In words: […] from human adenosine A2B receptor expressed in CHO cell membranes. The conditions noted are these: in the assay text read “[3H]PSB-603” for “[3H]PSB-602”. Put shortly:
(§3)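 Membranes from CHO cells recombinantly expressing human A2B or A3 receptor. Radioligands are [3H]PSB-603 for A2B and [3H]PSB-11 for A3. Competition curves use six to ten test-compound concentrations spanning three orders of magnitude, with at least three independent experiments.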

The target of data set [4] is T3, Adenosine receptor A3 (Homo sapiens, UniProt P0DMS8).
T3 sequence (P0DMS8 whole entry): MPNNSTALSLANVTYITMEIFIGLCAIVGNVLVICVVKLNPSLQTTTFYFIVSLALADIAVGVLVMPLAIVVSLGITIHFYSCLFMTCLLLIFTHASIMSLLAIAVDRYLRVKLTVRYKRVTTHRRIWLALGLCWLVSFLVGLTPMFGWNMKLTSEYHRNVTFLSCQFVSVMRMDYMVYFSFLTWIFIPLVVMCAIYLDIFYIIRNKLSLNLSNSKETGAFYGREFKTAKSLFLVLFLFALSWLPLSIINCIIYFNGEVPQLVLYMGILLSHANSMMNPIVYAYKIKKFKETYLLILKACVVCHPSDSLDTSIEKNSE
In words: Displacement of [3H]PSB-11 from human adenosine A3 receptor expressed in CHO cell membranes. The essentials:
as §3

A short description of data set [5]: Solubility of compound in water after over night incubation by UV spectroscopic method. The data set is classed as physicochemical. Put shortly: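 Compound (10 mg, basic form) is suspended in 2 mL water, boiled 5 min, left overnight at 20 °C and filtered. The filtrate is diluted 10–80-fold in MeOH and read by UV in 90% MeOH/H2O. Concentration comes from seven-point standard curves (10^-3 to 10^-1 mg/mL) by linear regression, multiplied by the dilution factor.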

The next data set has as its target Cytochrome P450 3A4 (Homo sapiens, UniProt P08684). Kind of data set: Inhibition of recombinant human CYP3A4 by bioluminescence method. Type of data set: ADME.
The next data set concerns HEK293. In words: Cytotoxicity against HEK293 cells assessed as decrease in cell viability after 48 hrs by formazan dye-based EZ4U assay. To be noted: Homo sapiens, HEK293, 48 h. The essentials: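 HEK-293 cells are seeded at 1 × 10^4 per well and grown 24 h to 60% confluence. Compounds (25 mM DMSO stocks) are diluted into medium at final 0.1–250 μM, with DMSO ≤1%, and left 48 h.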

Data set [6] can be described thus: Metabolic stability in human liver microsomes at 50 uM preincubated for 5 mins followed by addition of NADPH regenerating system and measured after 120 mins by UPLC/MS analysis. The data set is classed as ADME, microsome. To be noted: 2 h. Put shortly: as §1
Data set [7] can be described thus: Metabolic stability in rat liver microsomes at 50 uM preincubated for 5 mins followed by addition of NADPH regenerating system and measured after 120 mins by UPLC/MS analysis. Type of data set: ADME, microsome. The conditions noted are these: 2 h. Put shortly: as §1
Data set [8] addresses T2, Adenosine receptor A2b. In words: Displacement of [3H]PSB-603 from human adenosine A2B receptor expressed in CHO cell membranes.
For data set [9], the target named is T4, Adenosine receptor A1 (Rattus norvegicus) (UniProt P25099).
T4 sequence (whole entry): T1 sequence (P25099 whole entry)
Kind of data set: Displacement of [3H]CCPA from adenosine A1 receptor in rat brain cortical membranes at 1 uM relative to control. The data set is classed as cell membranes.

The target in data set [10] is Adenosine receptor A2a (Rattus norvegicus) (UniProt P30543). Kind of data set: Displacement of [3H]MSX-2 from adenosine A2A receptor in rat brain striatal membranes at 1 uM relative to control. To be noted: Striatum, Membrane. Type of data set: cell membranes.
Data set [11] has as its target T5, Adenosine receptor A3 (Homo sapiens) (UniProt P0DMS8).
T5 sequence (whole entry): T3 sequence (P0DMS8 whole entry)
Kind of data set: Displacement of [3H]PSB-11 from human adenosine A3 receptor expressed in CHO cell membranes at 1 uM relative to control.

The target in data set [12] is T6, Adenosine receptor A2b (Homo sapiens) (UniProt P29275).
T6 sequence (whole entry): T2 sequence (P29275 whole entry)
In words: Displacement of [3H]PSB-603 from human adenosine A2B receptor expressed in CHO cell membranes at 1 uM relative to control.

In data set [13] the target is T3, Adenosine receptor A3. In words: Binding affinity to human adenosine A3 receptor by radioligand displacement assay. Put shortly: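 Membranes from CHO cells recombinantly expressing human A2B or A3 receptor. Competition curves use six to ten test-compound concentrations spanning three orders of magnitude, with at least three independent experiments.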

Values after ≈ are worked out from the molar mass of the structure shown.

Adenosine receptor A2a, sequence (P30543 whole entry): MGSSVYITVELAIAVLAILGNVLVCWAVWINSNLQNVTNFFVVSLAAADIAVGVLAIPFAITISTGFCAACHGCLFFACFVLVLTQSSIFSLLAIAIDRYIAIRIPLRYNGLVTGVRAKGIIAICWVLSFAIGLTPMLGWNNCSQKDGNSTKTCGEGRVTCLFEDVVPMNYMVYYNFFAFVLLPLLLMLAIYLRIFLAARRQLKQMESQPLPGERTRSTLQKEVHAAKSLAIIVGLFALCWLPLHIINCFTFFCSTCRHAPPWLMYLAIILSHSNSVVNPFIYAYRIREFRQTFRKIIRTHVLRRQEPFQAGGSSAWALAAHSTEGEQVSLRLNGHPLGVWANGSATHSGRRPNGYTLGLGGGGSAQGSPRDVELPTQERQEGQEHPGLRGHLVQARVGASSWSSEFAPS
Adenosine receptor A2a (Rattus norvegicus), sequence (P30543 whole entry): as above
Cytochrome P450 3A4, sequence (P08684 whole entry): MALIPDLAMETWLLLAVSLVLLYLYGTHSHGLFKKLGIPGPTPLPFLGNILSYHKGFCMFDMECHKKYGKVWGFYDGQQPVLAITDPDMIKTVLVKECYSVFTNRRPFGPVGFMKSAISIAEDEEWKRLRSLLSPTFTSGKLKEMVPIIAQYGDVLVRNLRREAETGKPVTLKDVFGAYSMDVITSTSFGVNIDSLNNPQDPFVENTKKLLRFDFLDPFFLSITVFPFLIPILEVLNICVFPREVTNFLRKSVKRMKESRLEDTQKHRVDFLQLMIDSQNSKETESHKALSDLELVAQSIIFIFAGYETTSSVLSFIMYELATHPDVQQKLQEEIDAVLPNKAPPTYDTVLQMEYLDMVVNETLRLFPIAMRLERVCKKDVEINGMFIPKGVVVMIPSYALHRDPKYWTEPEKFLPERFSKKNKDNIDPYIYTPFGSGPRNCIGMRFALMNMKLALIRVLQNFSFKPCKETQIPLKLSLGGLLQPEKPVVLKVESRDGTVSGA

For the compound `CCCCn1c(=O)[nH]c2nc3n(c2c1=O)CCCN3CCc1ccc(OCC(=O)NCCCN(CC)CC)cc1`, the Drug metabolism entry in data set [1] was “Metabolite_Detected”.
For `CCCCn1c(=O)n(CCC(C)O)c(=O)c2c1nc1n2CCCN1CCc1ccc(OCC(=O)NCCCN(CC)CC)cc1` (stereo not given), the Drug metabolism entry in data set [2] and in data set [1] was “Metabolite_Detected” each time.
In the case of `CCCCn1c(=O)c2c(nc3n2CCCN3CCc2ccc(OCC(=O)NCCCN(CC)CC)cc2)n(CCCC)c1=O`, the Ki on Adenosine receptor A1 is 24.8 nM; at Adenosine receptor A2a it was 318 nM; on Adenosine receptor A2b [3] it was 126 nM; on Adenosine receptor A3 [4], 248 nM. The concentration in solution in data set [5] (solubility) was 632 µM (≈ 385 µg/mL). Moreover, the results for the IC50 at Cytochrome P450 3A4 and in the data set on HEK293 were 230 nM and 27.3 µM, respectively.
Take `CCCCn1c(=O)c2c(nc3n2CCCN3CCc2ccc(OCC(=O)NCCN3CCCC3)cc2)n(CCCC)c1=O`: the inhibition constant (Ki) on Adenosine receptor A1 came out at 36.6 nM; at Adenosine receptor A2a, 455 nM; on Adenosine receptor A3 [4], 204 nM; on Adenosine receptor A2b [8] it was 66.3 nM. In addition, the “inhibition (INH)” value on Cytochrome P450 3A4 (human, recombinant enzyme) is recorded as “Not Active”. In the data set with HEK293, the half-inhibitory concentration (IC50) was 23.4 µM. Moreover, the Stability entry in data set [6] and in data set [7] was “Stable” in each case.
`CCCCn1c(=O)c2c(nc3n2CCCN3CCc2ccc(OCC(=O)NCCCNCC)cc2)n(CCCC)c1=O`: the Drug metabolism result in data set [2] and in data set [1] was “Metabolite_Detected” throughout.
Consider `CCCCn1c(=O)c2c(nc3n2CCCN3CCc2ccc(OCC(=O)NCCC(=O)O)cc2)n(CCCC)c1=O`, for which the Drug metabolism entry in [2] and in [1] was “Metabolite_Detected” in each case.
With `CCCn1c(=O)c2c(nc3n2CCCN3CCc2ccc(OCC(=O)NCc3cccc(OC)c3)cc2)n(CCC)c1=O`, the Ki was over 10000 nM at Adenosine receptor A1, over 10000 nM at Adenosine receptor A2a, over 1000 nM on Adenosine receptor A2b [3] and over 1000 nM on Adenosine receptor A3 [4]. Moreover, the inhibition was 22% in data set [9], 37% in data set [10], 28% in [11] and 39% in [12].
As for `CCCn1c(=O)c2[nH]c(C34CC5CC(CC3C5)C4)nc2n(CCC)c1=O` [ROLOFYLLINE], on Adenosine receptor A3 [13], the inhibition constant (Ki) turned out to be 4.39 µM.
For `CCCn1c(=O)c2c(nc3n2CCCN3CCc2ccc(OCC(=O)NCc3ccc(Cl)cc3)cc2)n(CCC)c1=O`, the inhibition constant Ki at Adenosine receptor A1 is over 10000 nM; at Adenosine receptor A2a it was over 10000 nM; at Adenosine receptor A2b [3] it was over 1000 nM; on Adenosine receptor A3 [4] it was 1090 nM. In addition, the inhibition is 18% in data set [9], 24% in [10] and -4% in [12].
In the case of `CCCCn1c(=O)c2c(nc3n2CCCN3CCc2ccc(OCC(=O)NCc3ccc(F)cc3)cc2)n(CCCC)c1=O`, the inhibitory constant (Ki) at Adenosine receptor A1 is 1010 nM; at Adenosine receptor A2a, over 10000 nM; on Adenosine receptor A2b [3] it was over 1000 nM; on Adenosine receptor A3 [4] it was over 1000 nM. The figures for the inhibition in data set [10], in [11] and in [12] were 32%, 40% and 43%, respectively.

The Ki is the dissociation constant of the complex between target and ligand, obtained from inhibition or displacement. Read a low Ki as higher affinity. Usually solubility stands for the dissolved amount per volume that the medium holds. A low value points to little dissolved substance. The IC50 is the concentration that inhibits the measured activity by half. As usually defined, the inhibition is the drop in the measured response relative to a control, in per cent.
